Test results as given in ChEMBL document CHEMBL3352181, “Novel phenyl and pyridyl substituted derivatives of isoindolines: Synthesis, antitumor activity and DNA binding features” (Eur J Med Chem, 2014).
pIC50: −log10 of the molar value. Values belong to the molecule of their own block, whether it stands above or below them. The source made the active and inactive calls. The calls are words filed in the database; no cut-off is given here.

Columns and labels:
HepG2 [1] = assay: Induction of cell cycle arrest on human HepG2 cells assessed as accumulation at subG1 phase at 10 uM after 24 hrs by propidium iodide staining based flow cytometry (reference value: 4.8 +/- 0.6%); assay type: functional
Outline: (§1)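 HepG2 or SW620 cells were seeded at 25000 per well. After 24 h they were treated, then harvested 24 or 48 h later. Attached cells were trypsinized, pooled with floating cells, PBS-washed and fixed in 70% ethanol. Cells were stained with PI 1 µg/mL plus RNase A 0.2 µg/mL, and 10 000 events were acquired by flow cytometry. Phase percentages come from DNA histograms, in duplicate, with ANOVA at p < 0.05.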

HepG2 [2] = assay: Induction of cell cycle arrest on human HepG2 cells assessed as accumulation at subG1 phase at 25 uM after 24 hrs by propidium iodide staining based flow cytometry (reference value: 4.8 +/- 0.6%); assay type: functional; outline: as §1
HepG2 [3] = assay: Induction of cell cycle arrest on human HepG2 cells assessed as accumulation at G1 phase at 10 uM after 24 hrs by propidium iodide staining based flow cytometry (reference value: 61.4 +/- 2.0%); assay type: functional
HepG2 [4] = assay: Induction of cell cycle arrest on human HepG2 cells assessed as accumulation at G1 phase at 25 uM after 24 hrs by propidium iodide staining based flow cytometry (reference value: 61.4 +/- 2.0%); assay type: functional
HepG2 [5] = assay: Induction of cell cycle arrest on human HepG2 cells assessed as accumulation at S phase at 10 uM after 24 hrs by propidium iodide staining based flow cytometry (reference value: 12.0 +/- 10.2%); assay type: functional
HepG2 [6] = assay: Induction of cell cycle arrest on human HepG2 cells assessed as accumulation at S phase at 25 uM after 24 hrs by propidium iodide staining based flow cytometry (reference value: 12.0 +/- 10.2%); assay type: functional; outline: as §1
HepG2 [7] = assay: Induction of cell cycle arrest on human HepG2 cells assessed as accumulation at G2/M phase at 10 uM after 24 hrs by propidium iodide staining based flow cytometry (reference value: 26.6 +/- 12.2%); assay type: functional
HepG2 [8] = assay: Induction of cell cycle arrest on human HepG2 cells assessed as accumulation at G2/M phase at 25 uM after 24 hrs by propidium iodide staining based flow cytometry (reference value: 26.6 +/- 12.2%); assay type: functional
HepG2 [9] = assay: Induction of cell cycle arrest on human HepG2 cells assessed as accumulation at subG1 phase at 10 uM after 48 hrs by propidium iodide staining based flow cytometry (reference value: 1.9%); assay type: functional; outline: as §1
HepG2 [10] = assay: Induction of cell cycle arrest on human HepG2 cells assessed as accumulation at subG1 phase at 25 uM after 48 hrs by propidium iodide staining based flow cytometry (reference value: 1.9%); assay type: functional; outline: as §1
HepG2 [11] = assay: Induction of cell cycle arrest on human HepG2 cells assessed as accumulation at G1 phase at 10 uM after 48 hrs by propidium iodide staining based flow cytometry (reference value: 62.1 +/- 4.9%); assay type: functional
HepG2 [12] = assay: Induction of cell cycle arrest on human HepG2 cells assessed as accumulation at G1 phase at 25 uM after 48 hrs by propidium iodide staining based flow cytometry (reference value: 62.1 +/- 4.9%); assay type: functional
HepG2 [13] = assay: Induction of cell cycle arrest on human HepG2 cells assessed as accumulation at S phase at 10 uM after 48 hrs by propidium iodide staining based flow cytometry (reference value: 6.8 +/- 5.3%); assay type: functional
HepG2 [14] = assay: Induction of cell cycle arrest on human HepG2 cells assessed as accumulation at S phase at 25 uM after 48 hrs by propidium iodide staining based flow cytometry (reference value: 6.8 +/- 5.3%); assay type: functional; outline: as §1
HepG2 [15] = assay: Induction of cell cycle arrest on human HepG2 cells assessed as accumulation at G2/M phase at 10 uM after 48 hrs by propidium iodide staining based flow cytometry (reference value: 31.1 +/- 0.4%); assay type: functional
HepG2 [16] = assay: Induction of cell cycle arrest on human HepG2 cells assessed as accumulation at G2/M phase at 25 uM after 48 hrs by propidium iodide staining based flow cytometry (reference value: 31.1 +/- 0.4%); assay type: functional
HepG2 [17] = assay: Induction of apoptosis in human HepG2 cells assessed as enlarged cells level at 25 uM after 24 hrs by Annexin V-Fluos staining based fluorescent microscopy; assay type: functional, cell-based
Outline: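 Cells seeded on chamber slides at 4000 per well and treated 24 h (HepG2 at 25 or 50 µM; SW620 at 50 µM). Incubated 15 min with Annexin V-Fluos reagent plus propidium iodide, washed in PBS, and examined by fluorescence microscopy for morphology and labelling.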

[18] = target: T1, DNA topoisomerase 1 (Homo sapiens) (UniProt P11387); assay: Inhibition of human topoisomerase 1 assessed as topoisomerase poison activity by measuring generation of open circular DNA using supercoiled pUC19 DNA at 5 to 50 uM by agarose gel electrophoresis
T1 sequence (whole entry): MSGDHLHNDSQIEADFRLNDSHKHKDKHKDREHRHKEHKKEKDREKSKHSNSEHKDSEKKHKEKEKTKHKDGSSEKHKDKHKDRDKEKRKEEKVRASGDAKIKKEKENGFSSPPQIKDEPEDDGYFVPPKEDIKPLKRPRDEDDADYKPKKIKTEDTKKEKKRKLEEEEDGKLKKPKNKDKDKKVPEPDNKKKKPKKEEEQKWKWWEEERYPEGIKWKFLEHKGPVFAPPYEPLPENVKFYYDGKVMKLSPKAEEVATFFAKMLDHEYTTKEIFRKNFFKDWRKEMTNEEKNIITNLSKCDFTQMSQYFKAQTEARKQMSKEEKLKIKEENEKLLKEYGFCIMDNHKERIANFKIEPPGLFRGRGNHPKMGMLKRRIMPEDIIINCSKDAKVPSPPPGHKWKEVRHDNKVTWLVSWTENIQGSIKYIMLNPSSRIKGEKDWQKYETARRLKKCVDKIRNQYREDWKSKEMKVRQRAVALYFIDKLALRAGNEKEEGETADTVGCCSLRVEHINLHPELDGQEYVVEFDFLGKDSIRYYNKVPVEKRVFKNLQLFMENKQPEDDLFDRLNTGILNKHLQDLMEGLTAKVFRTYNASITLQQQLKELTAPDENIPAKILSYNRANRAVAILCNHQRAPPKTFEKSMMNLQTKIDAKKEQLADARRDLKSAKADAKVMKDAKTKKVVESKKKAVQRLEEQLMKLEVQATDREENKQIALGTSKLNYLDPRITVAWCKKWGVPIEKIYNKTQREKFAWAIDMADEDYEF
Outline: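 Supercoiled pUC19 plasmid was incubated with human topoisomerase I and graded compound concentrations. Reactions were stopped with SDS and proteinase K. DNA forms were resolved on 1% agarose in TBE (2 h, 120 V), post-stained with ethidium bromide and photographed under UV. Poisoning was read as appearance of nicked DNA, with camptothecin as the positive control.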

MCF7 = assay: Antiproliferative activity against human MCF7 cells assessed as inhibition of cell proliferation after 72 hrs by MTT assay; assay type: functional, cell-based; settings: for pIC50: Homo sapiens, MCF7, 72 h
Outline: (§2)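 Cells grown as monolayers in DMEM with 10% FBS, 2 mM L-glutamine, penicillin/streptomycin, 37 °C, 5% CO2. Seeded at 5000/well on day 0. Compounds added after 24 h as five serial dilutions (0,01 to 100 µM), DMSO ≤0.1%, then 72 h. MTT read-out converted to percentage growth. IC50 by linear regression; quadruplicates in three experiments.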

[19] = (§3) Antiproliferative activity against human SW620 cells assessed as inhibition of cell proliferation after 72 hrs by MTT assay; assay type: functional, cell-based, SW-620; settings: Homo sapiens, SW-620, 72 h; outline: as §2
SW-620 = assay: as §3; assay type: functional, cell-based; outline: as §2
HepG2 [20] = assay: Antiproliferative activity against human HepG2 cells assessed as inhibition of cell proliferation after 72 hrs by MTT assay; assay type: functional, cell-based; settings: for pIC50: HepG2, 72 h; outline: as §2
BJ = assay: Antiproliferative activity against human BJ cells assessed as inhibition of cell proliferation after 72 hrs by MTT assay; assay type: cell-based; settings: 72 h; outline: as §2
HeLa = assay: Antiproliferative activity against human HeLa cells assessed as inhibition of cell proliferation after 72 hrs by MTT assay; assay type: functional, cell-based; settings: for pIC50: Homo sapiens, HeLa, 72 h; outline: as §2
Calf thymus DNA [21] = assay: Binding affinity to calf thymus DNA assessed as change in melting temperature at drug/ base pair ratio of 0.25 by spectrophotometry; assay type: nucleic-acid assay; settings: Bos taurus
Outline: (§4)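 CT-DNA absorbance followed at 260 nm from 20 to 100 °C, rising 1 °C per min, in BPE buffer, with or without compound at drug/base-pair ratio 0.25 or 0.5. Tm taken as midpoint of the hyperchromic transition from first-derivative plots. ΔTm is Tm with compound minus Tm of DNA alone.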

Calf thymus DNA [22] = assay: Binding affinity to calf thymus DNA assessed as change in melting temperature at drug/ base pair ratio of 0.5 by spectrophotometry; assay type: nucleic-acid assay; settings: Bos taurus; outline: as §4
Calf thymus DNA [23] = assay: Binding affinity to calf thymus DNA at 50 uM circular dichroism spectroscopy; assay type: nucleic-acid assay; settings: Bos taurus
Outline: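 CD spectra recorded from 480 to 230 nm, 10 mm path, 20 °C, in BPE buffer. CT-DNA (50 µM) incubated with compound rising from 1 to 60 µM or to 80 µM. Compound without DNA served as the control for intrinsic CD.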

Nucleic Acid = assay: Induction of DNA intercalation in supercoiled pUC19 DNA in presence of human topoisomerase 1 assessed as effect on topoisomerase 1-mediated DNA relaxation at 50 uM by agarose gel electrophoresis; assay type: nucleic-acid assay; settings: Escherichia coli
Outline: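 Supercoiled pUC19 incubated with human topoisomerase I and graded compound concentrations. Stopped with SDS/proteinase K. DNA forms resolved on 1% agarose in TBE, 2 h at 120 V, stained post-run with ethidium bromide and viewed under UV. Camptothecin was the topo I poison control.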

[24] = Binding affinity to pBluescript 265 bp DNA fragment (unknown origin) assessed binding to AT-rich AATT sequence at 1 to 25 uM incubated for 15 mins by DNase-1 foot printing assay
Outline: (§5)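 265 bp EcoRI/PvuII fragment of pBluescript, 3'-end labelled with α[32P]-dATP, incubated with compound (up to 50 µM) for 15 min at 37 °C, then mildly digested with DNase I. Run on 8% denaturing polyacrylamide/8 M urea gels and imaged by phosphor screen. Base positions assigned against a DMS/piperidine G-track.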

[25] = Binding affinity to pBluescript 265 bp DNA fragment (unknown origin) assessed binding to AT-rich ATTA sequence at 1 to 25 uM incubated for 15 mins by DNase-1 foot printing assay; outline: as §5
[26] = Binding affinity to pBluescript 265 bp DNA fragment (unknown origin) assessed binding to ACAA sequence at 1 to 25 uM incubated for 15 mins by DNase-1 foot printing assay; outline: as §5
[27] = Binding affinity to pBluescript 265 bp DNA fragment (unknown origin) assessed binding to TTGT) sequence at 1 to 25 uM incubated for 15 mins by DNase-1 foot printing assay; outline: as §5
[28] = Antiproliferative activity against human WI38 cells assessed as inhibition of cell proliferation after 72 hrs by MTT assay; assay type: cell-based, WI-38; outline: as §2

pIC50 (MCF7): 4.34
pIC50 (HepG2 [20]): 5.33
pIC50 (HeLa): 4.30
Structure (SMILES): N#Cc1ccc(/N=C2\c3ccccc3CN2c2ccc(C#N)cc2)cc1
Activity (HepG2 [1]): 13.3%
Activity (HepG2 [2]): 15.7%
Activity (HepG2 [3]): 54.1%
Activity (HepG2 [4]): 45.9%
Activity (HepG2 [5]): 26.7%
Activity (HepG2 [6]): 16.8%
Activity (HepG2 [7]): 19.2%
Activity (HepG2 [8]): 37.3%
Activity (HepG2 [9]): 5.2%
Activity (HepG2 [10]): 5.7%
Activity (HepG2 [11]): 0%
Activity (HepG2 [12]): 0%
Activity (HepG2 [13]): 0%
Activity (HepG2 [14]): 0%
Activity (HepG2 [15]): 100%
Activity (HepG2 [16]): 100%
Activity (HepG2 [17]): Active
inhibition [18]: inactive
inhibition (MCF7): Dose-dependent effect
pIC50 [19]: 4.11
inhibition (SW-620): Dose-dependent effect
inhibition (HepG2 [20]): Dose-dependent effect
pIC50 (BJ; Homo sapiens, BJ): 4.12
inhibition (INH) (BJ; human, bj): Dose-dependent effect
inhibition (HeLa): Dose-dependent effect

ΔTm (Calf thymus DNA [21]): 6.3 °C
ΔTm (Calf thymus DNA [22]): 11.3 °C
Activity (Calf thymus DNA [23]): Active
Activity (Nucleic Acid): inactive
Activity [24]: Active
Activity [25]: Active
Activity [26]: Active
Activity [27]: Active
pIC50 (MCF7): 4.27
pIC50 (HepG2 [20]): 4.21
pIC50 (HeLa): < 4.00
Structure (SMILES): CC(C)NC(=N)c1ccc(/N=C2\c3ccccc3CN2c2ccc(C(=N)NC(C)C)cc2)cc1.Cl
inhibition [18]: inactive
pIC50 ([28]; Homo sapiens, WI-38, 72 h): 4.27
inhibition (INH) ([28]; human, wi-38, 72 h): Dose-dependent effect
inhibition (MCF7): Dose-dependent effect
pIC50 [19]: < 4.00
inhibition (SW-620): Dose-dependent effect
inhibition (HepG2 [20]): Dose-dependent effect
inhibition (HeLa): Dose-dependent effect
